Most compounds without a hit are left out; they make up all but 1.4% or so of the library.
FID counter: fluorescent intercalator displacement, NS3 helicase counter-screen; DNA fluorescent intercalator displacement, fluorescence; inhibition, % at 7.9 µM; hit rate 0.17% among 290,000; in the data active = inhibition above about 37%;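 note: 0% = vehicle and 100% = reference compound; higher means more ethidium bromide displaced from hairpin DNA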
DDE Tn7 FP inh: DD(E)-Tn7 binding inhibition, primary FP screen | hit rate 0.13% among 370,000 | P02675 | AID 720508 | inhibition, % at 8.3 µM | FP displacement of FITC-Tn7 peptide from fibrin DD(E); 0% = median of compound wells per plate;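 active = inhibition above the mean of compounds falling within the control limits plus 3 SD of them, cut at about 14% in these data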;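 note: 0% = plate median of compound wells and 100% = 10 µM Aha-Tn7 peptide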
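Test system: human clot-derived fibrin DD(E) complex / Quantity: 2 µM final DD(E) protein / Incubation: 10 min plus 3 h, room temperature / Measured by: fluorescence polarization / Benchmarks: high control of 10 µM Aha-Tn7 peptide / Replicates: singlicate testing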
Tn6 DDE FP: disrupts Tn6 cyclic peptide binding to fibrin D-Dimer-E complex. P02675. Fibrin DD(E) TRITC-Tn6 fluorescence polarization displacement. inhibition, % at 8.3 µM. hit rate 0.21% among 370,000. AID 720509;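 active = inhibition above a per-campaign cutoff: mean of compounds within control limits plus 3 SD, cut at about 15% in these data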;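 note: 0% = median of all compound wells on the plate and 100% = blocking peptide control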
PLC-beta3 inh: blocks human PLC-beta3 enzyme activity. Q01970. Purified PLC-beta3, fluorogenic substrate, fluorescence. inhibition, % at 12.2 µM. hit rate 0.18% among 370,000; in the data active = inhibition above about 11%;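 note: 0% = median of compound wells on plate and 100% = full blocker control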
PLCg1 inh: PLC-gamma1 (human) inhibition, primary screen. P19174. purified PLC-gamma1, fluorogenic substrate, fluorescence. inhibition, % at 12.2 µM. hit rate 0.84% among 370,000; in the data active = inhibition above about 9.5%
* marks the source's active call; other numbers are inactive results; i = inactive; · = no result shown.

SMILES	FID counter	DDE Tn7 FP inh	Tn6 DDE FP	PLC-beta3 inh	PLCg1 inh
CC(C)N1CCC(N2CCN(Cc3ccc(-c4ccccc4Cl)o3)CC2CCO)CC1 (configuration not stated)	53*	2	0	-2	2
COc1cccc(OC)c1OCCCCCCN1CCN(C)CC1	1	3	-6	-1	13*
CCOc1ccc(NCc2cccn2-c2nnc(N3CCC(C(=O)NCCCN4CC(C)CC(C)C4)CC3)s2)cc1 (configuration not stated)	38*	5	-2	-9	2
CCCCC(=O)OCC(=O)C1(O)Cc2c(O)c3c(c(O)c2C(OC2CC(NC(=O)C(F)(F)F)C(O)C(C)O2)C1)C(=O)c1c(OC)cccc1C3=O (configuration not stated)	·	0	43*	-37	-22
CC(C)C[C@H]1CN([C@@H](Cc2ccccc2)CN2CCC[C@H]2CN2C(=O)C(=O)NC[C@@H]2Cc2ccccc2)C(=O)C(=O)N1CC1CCCCCC1	·	-3	-4	2	2
COCCNC(=O)Cn1nc(C)c2ccccc2c1=O	0	1	-6	1	2
COc1ccc(Cl)cc1Nc1nc(N)c2ccccc2n1	37*	0	1	-23	-17
CCCCN(C)CCNC(=S)Nc1ccc2nc(N3CCN(CC)CC3)cc(C)c2c1	46*	-4	-2	-50	-32
COC(C/C=C\[C@H](O)[C@@H](C)OCc1ccccc1)OC	·	0	-2	12*	3
CCOC(=O)C(C(C)=O)c1nc(C)nc2c1nnn2Cc1ccccc1Cl (configuration not stated)	-28	-2	-4	2	13*
Cc1cc(C)n(Cc2ccc(C(=O)Nc3cccc(Br)c3)o2)n1	-17	-3	-4	0	3
Cc1ccc2c(c1)CC1(CN2C)C(=O)OC(C)(C)OC1=O	-3	1	5	-27	-22
CCN(CC)c1ncnc2c1sc1nc(N3CCOCC3)c3c(c12)CCC3	-1	·	·	·	·
CCN(CC)c1ccc2nc3c4ccccc4c(=O)cc-3oc2c1	-2	5	105*	-19	-12
Cc1ccc(OCC(=O)NNC(=O)CSc2nnc(-c3ccc(C)cc3)n2C)cc1	-7	5	7	4	2
Cc1ccc(S(=O)(=O)N2CCN(C(=O)COc3ccc(Br)cc3)CC2)cc1	·	1	1	-10	1
Cc1ccc2nc3c(cc(C(=O)NCCN4CCOCC4)c(=N)n3CCCN3CCOCC3)c(=O)n2c1	79*	·	·	·	·
CCOC(=O)c1c(C)[nH]c(C)c1S(=O)(=O)N(C)CC(=O)Nc1cccc(C)n1	-14	-6	-2	-5	6
CCOC(=O)c1oc2ccc(CNC(C)(C)C)c(Cl)c2c1C	27	-2	-8	6	12*
COc1cccc(OC)c1OCCCCN1CCCC1	6	1	7	1	0
Cn1c(=O)c2c(nc(CN3CCc4ccccc4C3)n2Cc2ccccc2F)n(C)c1=O	-11	-4	0	-2	0
O=C(N/C=C/n1cnc2cc(C(F)(F)F)ccc21)c1ccc(F)cc1	·	-1	-3	-3	0
Cc1ccccc1OCC(O)CN1CCN(c2ccc(Cl)cc2)CC1 (configuration not stated)	4	1	-3	-8	-1
CNc1ccc(C(=O)OCC(=O)NC(=O)NC2CCCC2)cc1[N+](=O)[O-]	·	-1	-4	-5	13*
CCOc1cccc2sc(N(CCCN(C)C)C(=O)c3ccc(S(=O)(=O)N(CC)Cc4ccccc4)cc3)nc12	37*	-6	-5	-4	3
SMILES	FID counter	DDE Tn7 FP inh	Tn6 DDE FP	PLC-beta3 inh	PLCg1 inh
CCCCn1c(=N)n(CC(O)COc2ccc(C)cc2)c2ccccc21 (configuration not stated)	41*	-1	4	4	9
C#CCOCCOCCOCCNc1nc(N2CCN(C(=O)[C@H]([C@@H](C)CC)n3cc([C@@H](N)CC(C)C)nn3)CC2)nc(N2CCN(C(=O)[C@H](CCCCN)n3cc([C@@H](N)CO)nn3)CC2)n1	38*	·	·	·	·
O=C(Nc1ccc(C2=NCCN2)cc1)c1ccc(C(=O)Nc2ccc(C3=NCCN3)cc2)c([N+](=O)[O-])c1	70*	7	-2	-3	2
CCN1CCN(c2cc(C)c3cc(NC(=O)c4cncc(Br)c4)ccc3n2)CC1	38*	0	6	-16	-13
COc1cc(NC(=O)CN(C)Cc2ccc(OC(F)F)cc2)c(C)cc1[N+](=O)[O-]	3	4	9	0	2
Cc1ccc([N+](=O)[O-])cc1N(CC(=O)Nc1ccc(S(=O)(=O)Nc2cccc(C(F)(F)F)c2)cc1)S(C)(=O)=O	24	-2	-6	2	9.9*
COC(=O)CSc1nc(C)cc(C(F)(F)F)c1C#N	-7	3	6	-17	-15
CCN1CCN(c2ccc(NC(=O)CCc3c(C)nc4c(-c5ccccc5)c(C)nn4c3C)cc2)CC1	41*	-4	5	-85	-66

Assay outcomes as filed in PubChem BioAssay.
